# In ChEMBL document CHEMBL3600329, “Synthesis, biological profiling and mechanistic studies of 4-aminoquinoline-based heterodimeric compounds with dual trypanocidal-antiplasmodial activity” (Bioorg Med Chem, 2015):
# Legend:
# [1] = Inhibition of beta-haematin formation by microplate reader analysis relative to hemin; assay type: physicochemical
# Method in brief: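 Haemin chloride (8 mM stock in DMSO) mixed with serial compound dilutions (0.5-32 mM) in 25% DMSO; formation initiated with 8 M acetate buffer pH 5.0, 18 h at 37 °C. Pellets washed with DMSO, β-haematin dissolved in 0.1 M NaOH, OD 400 nm read versus drug-free controls; BHIA50 expressed as compound equivalents relative to haemin, by linear regression.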
# [2] = Selectivity index, ratio of IC50 for rat L6 cells to IC50 for bloodstream form of Trypanosoma brucei 221; assay type: toxicity, cell-based; details: read-out: Ratio IC50
# Method in brief: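 IC50 ratio, L6 over T. brucei. L6 cells seeded at 1×10^4 mL⁻¹ with compound, 6 days at 37 °C, then resazurin, 8 h more, fluorescence read. Log-phase bloodstream T. brucei 221 in modified Iscove's medium at 0.25 × 105 mL⁻¹, compound range in triplicate, 37 °C; resazurin at 48 h, read after 16 h more.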
# L6 = test: Cytotoxicity against rat L6 cells assessed as inhibition of cell growth after 6 days by Spectramax fluorescence plate reader analysis; assay type: cell-based; details: L6, 144 h
# Method in brief: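 L6 rat skeletal myoblasts seeded at 1×10^4 mL⁻¹ in growth medium containing a range of compound concentrations, incubated 6 days at 37 °C; resazurin added, fluorescence read after a further 8 h. IC50 = concentration inhibiting growth by 50%; mean of triplicate experiments ± SEM.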
# Trypanosoma brucei = test: Trypanocidal activity against bloodstream form of Trypanosoma brucei 221 assessed as inhibition of parasite growth at pH 7.4 after 48 hrs by Spectramax plate reader analysis; assay type: functional, organism-based; details: Trypanosoma brucei, 221, 48 h
# Method in brief: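 Bloodstream-form T. brucei strain 221 grown at 37 °C in modified Iscove's medium; log-phase cells diluted to 0.25 × 10^5 mL⁻¹, exposed to a range of compound concentrations in triplicate at 37 °C. Resazurin added after 48 h, read after a further 16 h. IC50 and IC90 = concentrations inhibiting growth 50% and 90%; mean of triplicate experiments ± SEM.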
# [3] = Selectivity index, ratio of IC50 for rat L6 cells to IC50 for chloroquine-resistant Plasmodium falciparum K1; assay type: toxicity, cell-based; details: read-out: Ratio IC50
# Method in brief: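 IC50 ratio, L6 over P. falciparum K1. L6 cells seeded at 1×10^4 mL⁻¹ with compound, 6 days at 37 °C, resazurin added, fluorescence after 8 h. Parasites in A+ erythrocytes (2.5% haematocrit, 1% parasitaemia) with twofold dilutions, 48 h at 37 °C in low-oxygen gas; growth read by LDH activity at 550 nm.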
# Plasmodium falciparum = test: Antiplasmodial activity against chloroquine-resistant Plasmodium falciparum K1 infected in human A+ erythrocytes assessed as inhibition of parasite growth after 48 hrs by LDH assay; assay type: functional, organism-based; details: K1, 48 h
# Method in brief: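 Ring-stage cultures in human A+ erythrocytes (RPMI 1640, A+ serum, D-glucose), 2.5% haematocrit, 1% parasitaemia; twofold serial dilutions in duplicate, DMSO ≤0.5% final. 48 h at 37 °C under 93% N2/3% O2/4% CO2. Growth read as lactate dehydrogenase activity (APAD, lactate, diaphorase, NBT; 550 nm); % inhibition vs controls; IC50 by linear regression; mean of triplicate experiments.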
# Acetylcholinesterase = Acetylcholinesterase (Homo sapiens, UniProt P22303); test: Inhibition of human recombinant AChE using acetylthiocholine iodide as substrate preincubated with enzyme for 20 mins prior to substrate addition by Ellman's method
# Method in brief: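 Ellman assay in 0.1 M phosphate buffer pH 8.0 with hAChE 0.02 u/mL and 333 µM DTNB. At least 10 inhibitor concentrations, in duplicate, preincubated 20 min at 37 °C. Then 450 µM acetylthiocholine iodide, 5 min at 37 °C; absorbance at 414 nm against an uninhibited sample. IC50 by non-linear regression; mean ± S.E.M. of at least 4 experiments.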
# [4] = Permeability by PAMPA-BBB assay; assay type: ADME; details: read-out: Peff
# Method in brief: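 Parallel artificial membrane permeation through porcine brain lipid extract, using PBS:EtOH 70:30; effective permeability Pe reported as mean ± SD of three independent experiments.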
# Chain of Acetylcholinesterase (P22303 whole entry): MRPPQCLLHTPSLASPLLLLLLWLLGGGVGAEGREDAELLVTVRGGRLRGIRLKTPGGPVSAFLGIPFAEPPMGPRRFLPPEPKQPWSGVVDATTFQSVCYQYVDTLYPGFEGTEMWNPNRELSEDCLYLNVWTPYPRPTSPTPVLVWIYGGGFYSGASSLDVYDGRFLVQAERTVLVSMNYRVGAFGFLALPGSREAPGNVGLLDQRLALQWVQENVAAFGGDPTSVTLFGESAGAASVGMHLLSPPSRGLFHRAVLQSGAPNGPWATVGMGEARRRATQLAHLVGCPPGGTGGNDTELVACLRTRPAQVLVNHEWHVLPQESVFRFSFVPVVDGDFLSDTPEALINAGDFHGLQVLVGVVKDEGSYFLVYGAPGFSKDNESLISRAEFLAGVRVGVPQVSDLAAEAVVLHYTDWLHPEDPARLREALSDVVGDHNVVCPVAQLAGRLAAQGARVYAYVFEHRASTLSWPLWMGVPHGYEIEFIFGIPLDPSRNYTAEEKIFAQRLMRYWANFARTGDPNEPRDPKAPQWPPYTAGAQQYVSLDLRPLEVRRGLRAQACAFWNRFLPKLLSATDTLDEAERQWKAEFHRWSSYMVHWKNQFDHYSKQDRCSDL
IC50 [1] [equiv],Compound,selectivity ratio [2],IC50 (L6) [nM],IC50 (Trypanosoma brucei) [nM],IC90 (Trypanosoma brucei) [nM],selectivity ratio [3],IC50 (Plasmodium falciparum) [nM],IC50 (Acetylcholinesterase) [nM],Papp [4] [×10⁻⁶ cm/s]
0.14,CCN(CC)CCCC(C)Nc1ccnc2cc(Cl)ccc12 (configuration not stated) [CHLOROQUINE],,,,,,,,
,CC1=CC2Cc3nc4cc(Cl)ccc4c(NCCCCCCCCCCNc4c5c(nc6ccccc46)CCCC5)c3C(C1)C2 (configuration not stated),12,1670,140,480,,,,
,CC1=CC2Cc3nc4cc(Cl)ccc4c(NCCCCCCCNc4c5c(nc6ccccc46)CCCC5)c3C(C1)C2 (configuration not stated),< 4.2,< 1000,240,430,< 2.1,470,,
,CC1=CC2Cc3nc4ccccc4c(NCCCCCCCCCCNc4c5c(nc6cc(Cl)ccc46)CCCC5)c3C(C1)C2 (configuration not stated),3.3,1110,340,430,0.25,4360,1.48,17.2
,COc1cc2c(cc1OC)C(=O)C(CC1CCN(CCNc3c4c(nc5ccccc35)CCCC4)CC1)C2 (configuration not stated),< 7.3,< 3000,410,880,< 0.37,> 8150,,
,COc1cc2c(cc1OC)CC(CC1CCN(CCNc3c4c(nc5cc(Cl)ccc35)CC3C=C(C)CC4C3)CC1)C2 (configuration not stated),14,6760,490,1180,< 1,> 7010,,
,CC1=CC2Cc3nc4cc(Cl)ccc4c(NCCCCCCNc4c5c(nc6ccccc46)CCCC5)c3C(C1)C2 (configuration not stated),2.5,1170,470,660,0.39,2990,,
,CC1=CC2Cc3nc4cc(Cl)ccc4c(NCCCN(C)CCCNc4c5c(nc6cc(Cl)ccc46)CCCC5)c3C(C1)C2 (configuration not stated),< 3.6,< 1000,280,400,< 1.9,520,,
,CC1=CC2Cc3nc4cc(Cl)ccc4c(NCCCCCCCCCCCCNc4c5c(nc6cc(Cl)ccc46)CCCC5)c3C(C1)C2 (configuration not stated),9.5,5580,590,770,< 0.85,> 6600,3.46,16.8
,CC1=CC2Cc3nc4ccccc4c(NCCCCCCCCCCCCNc4c5c(nc6cc(Cl)ccc46)CCCC5)c3C(C1)C2 (configuration not stated),5,2740,550,750,< 0.4,> 6900,3.66,11
,COc1cc2c(cc1OC)CC(CC1CCN(CCNc3c4c(nc5cc(Cl)ccc35)CCCC4)CC1)C2,2.5,2420,970,2390,< 0.31,> 7720,,
,CC1=CC2Cc3nc4ccccc4c(NCCCCCCCCCCCCNc4c5c(nc6ccccc46)CCCC5)c3C(C1)C2 (configuration not stated),< 4.8,< 1000,210,280,< 0.14,> 7300,10.1,7.3
,CCC1=C[C@@H]2Cc3nc4cc(Cl)ccc4c(NCCCN4CCC(CC5Cc6cc(OC)c(OC)cc6C5)CC4)c3[C@H](C1)C2,8.3,2150,260,1330,2.7,810,,
,CC1=C[C@H]2Cc3nc4cc(Cl)ccc4c(NCCCCCCCNc4c5c(nc6ccccc46)CCCC5)c3[C@@H](C1)C2,3.5,730,210,420,2.1,350,,
,CC1=CC2Cc3nc4cc(Cl)ccc4c(NCCCCCCNc4c5c(nc6cc(Cl)ccc46)CCCC5)c3C(C1)C2 (configuration not stated),2,1100,560,790,0.25,4400,,
,CCC1=C[C@@H]2Cc3nc4cc(Cl)ccc4c(NCCN4CCC(CC5Cc6cc(OC)c(OC)cc6C5)CC4)c3[C@H](C1)C2,22,6290,290,720,< 0.89,> 7050,,
,COc1cc2c(cc1OC)CC(CC1CCN(CCNc3c4c(nc5ccccc35)CCCC4)CC1)C2,< 7.9,< 3000,380,790,< 1.2,2600,,
,CC1=CC2Cc3nc4cc(Cl)ccc4c(NCCCCCCCCCCNc4c5c(nc6cc(Cl)ccc46)CCCC5)c3C(C1)C2 (configuration not stated),15,2630,170,490,1.3,2100,,
,CC1=CC2Cc3nc4cc(Cl)ccc4c(NCCCCCCCNc4c5c(nc6cc(Cl)ccc46)CCCC5)c3C(C1)C2 (configuration not stated),< 11,< 3000,270,430,< 0.44,> 6880,,
,CC1=CC2Cc3nc4cc(Cl)ccc4c(NCCCCCCCCCCCCNc4c5c(nc6ccccc46)CCCC5)c3C(C1)C2 (configuration not stated),3,1040,350,520,< 0.15,> 6900,1.92,10.8
,CC1=CC2Cc3nc4cc(Cl)ccc4c(NCCCN(C)CCCNc4c5c(nc6ccccc46)CCCC5)c3C(C1)C2 (configuration not stated),< 3.1,< 1000,320,450,< 2.3,430,,
,CC1=C[C@@H]2Cc3nc4cc(Cl)ccc4c(NCCCCCCCNc4c5c(nc6ccccc46)CCCC5)c3[C@H](C1)C2,< 3.4,< 1000,290,490,< 2.2,460,,
,CC1=CC2Cc3nc4cc(Cl)ccc4c(NCCCCCCCCNc4c5c(nc6cc(Cl)ccc46)CCCC5)c3C(C1)C2 (configuration not stated),5.7,970,170,460,< 0.14,> 7140,,
,CC1=CC2Cc3nc4cc(Cl)ccc4c(NCCCCCCCCCNc4c5c(nc6cc(Cl)ccc46)CCCC5)c3C(C1)C2 (configuration not stated),167,40000,240,520,< 5.9,> 6820,,
,COc1cc2c(cc1OC)C(=O)C(CC1CCN(CCNc3c4c(nc5cc(Cl)ccc35)CCCC4)CC1)C2 (configuration not stated),< 10,< 3000,300,680,< 0.62,4860,,
> 4,CN(C)[C@@H]1C(O)=C(C(N)=O)C(=O)[C@@]2(O)C(O)=C3C(=O)c4c(O)cccc4[C@@](C)(O)[C@H]3C[C@@H]12 [TETRACYCLINE],,,,,,,,
,COc1cc2c(cc1OC)C(=O)C(CC1CCN(CCCNc3c4c(nc5ccccc35)CCCC4)CC1)C2 (configuration not stated),< 3.6,< 1000,280,620,,,,
,CCC1=CC2Cc3nc4cc(Cl)ccc4c(NCCN4CCC(CC5Cc6cc(OC)c(OC)cc6C5)CC4)c3C(C1)C2 (configuration not stated),12,3550,290,700,< 0.5,> 7140,,
,CC1=CC2Cc3nc4ccccc4c(NCCCCCCCCCCNc4c5c(nc6ccccc46)CCCC5)c3C(C1)C2 (configuration not stated),< 4.2,< 1000,240,310,< 0.29,3500,6.46,6.3
